In PMC3182458 (Bioorganic & medicinal chemistry letters, 2008):
pEC50: −log10 of the molar value. “And” between values parts separate entries of the source, which are not always exact repeats. Equal values may be shown once. “Also recorded” adds a separate entry of the source.

What was measured:
[1] = cited from earlier work
[2] = target: human mGluR4 (Homo sapiens, UniProt Q14833); assay type: cell-based
[3] = system: rat mGluR5; assay: calcium fluorescence counterscreen in rat mGluR5/HEK cells; assay type: cell-based
Procedure, shortened: (§1)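 Calcium mobilization in rat receptor lines: mGluR1/BHK plated at 20,000 cells/well, mGluR5/HEK at 15,000 cells/well, in DMEM with 10% dialyzed FBS and 20 mM HEPES. […] Test compound run as a 10-point curve from 30 µM final, 1:3 dilutions. Maximum fluorescence of the EC20 and EC80 peaks is expressed versus control.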

[4] = stability in fortified liver microsome preparations; assay type: in vitro ADME; conditions: after 90 minutes, fortified liver microsomes
[5] = target: rat mGluR1 (Rattus norvegicus, UniProt P23385); assay: calcium fluorescence counterscreen in rat mGluR1/BHK cells; assay type: cell-based
Procedure, shortened: as §1

human mGluR4, sequence (Q14833 33-912): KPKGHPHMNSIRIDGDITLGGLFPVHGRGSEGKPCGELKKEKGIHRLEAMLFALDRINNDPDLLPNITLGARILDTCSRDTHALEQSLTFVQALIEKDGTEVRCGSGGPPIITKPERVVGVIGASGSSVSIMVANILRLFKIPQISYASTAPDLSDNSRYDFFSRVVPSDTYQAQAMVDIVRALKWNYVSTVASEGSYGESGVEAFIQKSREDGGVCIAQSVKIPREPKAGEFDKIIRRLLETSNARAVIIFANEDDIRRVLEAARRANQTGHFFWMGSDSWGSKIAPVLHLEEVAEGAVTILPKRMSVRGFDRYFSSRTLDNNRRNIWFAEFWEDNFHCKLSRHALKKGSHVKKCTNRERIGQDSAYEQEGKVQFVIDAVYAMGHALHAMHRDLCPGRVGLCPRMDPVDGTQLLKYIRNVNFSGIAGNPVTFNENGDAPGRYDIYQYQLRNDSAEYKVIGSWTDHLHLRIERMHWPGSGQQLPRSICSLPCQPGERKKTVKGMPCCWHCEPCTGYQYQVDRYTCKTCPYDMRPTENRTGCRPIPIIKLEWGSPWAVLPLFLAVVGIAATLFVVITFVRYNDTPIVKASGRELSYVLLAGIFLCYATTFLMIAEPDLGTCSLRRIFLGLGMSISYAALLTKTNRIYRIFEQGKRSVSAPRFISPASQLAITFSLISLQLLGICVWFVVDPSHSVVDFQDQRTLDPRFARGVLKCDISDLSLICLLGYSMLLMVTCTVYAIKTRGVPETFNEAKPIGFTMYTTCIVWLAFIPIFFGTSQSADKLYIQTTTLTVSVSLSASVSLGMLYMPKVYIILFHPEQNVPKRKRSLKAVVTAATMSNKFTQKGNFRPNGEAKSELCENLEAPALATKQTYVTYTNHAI
rat mGluR1, sequence (P23385 19-1199): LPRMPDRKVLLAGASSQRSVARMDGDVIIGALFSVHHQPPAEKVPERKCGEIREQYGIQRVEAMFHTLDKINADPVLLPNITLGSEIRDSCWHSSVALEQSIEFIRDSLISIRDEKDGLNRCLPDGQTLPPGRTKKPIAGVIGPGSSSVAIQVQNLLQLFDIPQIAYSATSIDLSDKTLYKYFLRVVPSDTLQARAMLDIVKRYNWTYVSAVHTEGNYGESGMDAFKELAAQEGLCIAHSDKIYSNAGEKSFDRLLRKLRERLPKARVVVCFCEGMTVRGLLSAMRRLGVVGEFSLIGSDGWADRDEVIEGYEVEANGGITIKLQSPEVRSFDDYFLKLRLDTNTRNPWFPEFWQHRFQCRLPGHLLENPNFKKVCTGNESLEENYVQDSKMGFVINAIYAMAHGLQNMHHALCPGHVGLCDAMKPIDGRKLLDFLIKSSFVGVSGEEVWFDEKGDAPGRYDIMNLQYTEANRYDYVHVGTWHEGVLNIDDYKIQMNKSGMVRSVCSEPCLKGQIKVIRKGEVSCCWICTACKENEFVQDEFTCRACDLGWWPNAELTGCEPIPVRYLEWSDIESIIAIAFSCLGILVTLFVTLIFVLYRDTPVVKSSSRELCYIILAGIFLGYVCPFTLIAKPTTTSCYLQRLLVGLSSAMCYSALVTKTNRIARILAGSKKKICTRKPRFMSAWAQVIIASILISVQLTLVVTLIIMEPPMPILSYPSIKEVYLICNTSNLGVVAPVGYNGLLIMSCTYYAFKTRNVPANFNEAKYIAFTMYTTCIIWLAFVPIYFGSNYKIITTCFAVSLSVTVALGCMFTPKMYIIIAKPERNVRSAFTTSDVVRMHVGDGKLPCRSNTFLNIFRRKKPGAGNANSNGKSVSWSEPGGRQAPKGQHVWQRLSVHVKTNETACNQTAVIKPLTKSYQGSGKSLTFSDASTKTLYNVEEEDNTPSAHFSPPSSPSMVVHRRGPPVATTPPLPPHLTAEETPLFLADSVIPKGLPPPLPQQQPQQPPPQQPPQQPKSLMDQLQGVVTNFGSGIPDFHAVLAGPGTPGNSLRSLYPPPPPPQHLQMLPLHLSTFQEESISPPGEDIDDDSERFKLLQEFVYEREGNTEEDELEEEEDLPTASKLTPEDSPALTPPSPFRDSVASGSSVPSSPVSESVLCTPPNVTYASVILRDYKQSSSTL

Row | SMILES | brain penetration [1] | effect on the glutamate max (maximal response) ([2]; compound at 30 µM) | selectivity versus mGluR5 [3] | parent compound remaining [4] [%] | mode of action at mGluR1 [5] | pEC50 [2] | Fold shift (leftward shift of the glutamate response curve) ([2]; compound at 30 µM, HTS stock of 7) | potentiation of an EC20 of glutamate in the HTS campaign ([2]; mGluR4/Gqi5 CHO cells, HTS) | effect on mGluR4 in the absence of glutamate ([2]; no glutamate) | CNS penetration [1]
1 | O=C(Nc1ccccc1)[C@]12C[C@H]1/C(=N\O)c1ccccc1O2 [(−)-PHCCC, reference compound] | limited brain penetration | elevation in the glutamate max; also recorded: increases maximal response |  |  |  |  |  |  |  | 
2 | Cc1ccc(-n2ncc3c(N4CCCC(C)C4)ncnc32)c(C)c1 (centres unmarked) [Compound 7, 1-(2,4-dimethylphenyl)-4-(3-methylpiperidin-1-yl)-1H-pyrazolo[3,4-d]pyrimidine] |  | no increase in the glutamate max | selective versus mGluR5 | 9 | full antagonist | ~5.30 | 27.2(±8.5) fold and 27.2 fold | Concentration-dependent potentiation | does not activate mGluR4 | 
3 | N[C@@H](CCP(=O)(O)O)C(=O)O [L-AP4, L-(+)-2-amino-4-phosphonobutryic acid] |  |  |  |  |  |  |  |  |  | limited CNS penetration
